As a reminder, the IC50 is the concentration that inhibits the measured activity by half. Low values mean greater potency, high ones weaker potency.

The text below walks through data of ChEMBL document CHEMBL1136717, “Trypanocidal activity of conformationally restricted pentamidine congeners” (J Med Chem, 2003).

Test [1] concerns Trypanosoma brucei. In words: In vitro inhibitory concentration against mouse infected with Trypanosoma brucei rhodesiense (kETRI 243As-10-3). In kind it is functional, organism-based.
The subject of test [2] is Trypanosoma brucei. The experiment in a line: In vitro inhibitory concentration against mice infected with Trypanosoma brucei pentamidine-sensitive strain (EATRO Lab 110). In kind it is functional, organism-based.
A further test concerns Nucleic Acid. The experiment in a line: DNA binding affinity using poly(dA-dT). In kind it is nucleic-acid assay. In a few lines:
(§1)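 Thermal denaturation of calf thymus DNA or poly(dA-dT) at a 1:5 compound to base pair ratio. Binding affinity is reported as ΔTm, the shift in the midpoint (Tm) of the melting curve.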

In test [3] the test system is Trypanosoma brucei rhodesiense. In words: In vitro inhibitory concentration against mouse infected with Trypanosoma brucei rhodesiense (KETRI 269).
The test system of a further test is Calf thymus DNA. In words: DNA binding affinity using calf thymus DNA. In kind it is nucleic-acid assay. The settings on record: Bos taurus. A digest of the protocol:
as §1

Test [4] has as its system Trypanosoma brucei. The experiment in a line: In vitro inhibitory concentration against mice infected with Trypanosoma brucei rhodesiense (KETRI 243). In kind it is functional, organism-based.
In test [5] the test system is Mus musculus. In words: Ratio of number of cured to that of total after intraperitoneal administration (1.0 mg/kg) once a day for 3 days in mouse infected with Trypanosoma brucei (EATRO Lab 110);(0/3 of animals were cured). In kind it is functional, organism-based.
In test [6] the test system is Trypanosoma brucei. The experiment in a line: Mean survival dose (5.0 mg/kg) after intraperitoneal administration once a day for 3 days in mouse infected with Trypanosoma brucei (EATRO Lab 110). In kind it is functional. A digest of the protocol:
(§2)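 Female Swiss-Webster mice (20 g) infected ip with 2.5×10^5 trypanosomes from rat blood; treatment began 24 h later. Drug dissolved in distilled water, given ip once daily for 3 days, three mice per dose. Tail blood smears checked weekly. MSD is the mean survival of mice dying of infection, excluding cures. Cure means survival >30 days beyond the last control death with a clear smear.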

For test [7], the system named is Mus musculus. The experiment in a line: Ratio of number of cured to that of total after intraperitoneal administration (10.0 mg/kg) once a day for 3 days in mouse infected with Trypanosoma brucei (EATRO Lab 110); (3/3 of animals were cured). In kind it is functional, organism-based.
Test [8] deals with Trypanosoma brucei. In words: Mean survival dose (1.0 mg/kg) after intraperitoneal administration once a day for 3 days in mouse infected with Trypanosoma brucei (EATRO Lab 110). In kind it is functional. In a few lines: as §2
In test [9] the test system is Mus musculus. In words: Ratio of number of cured to that of total after intraperitoneal administration (5.0 mg/kg) once a day for 3 days in mouse infected with Trypanosoma brucei (EATRO Lab 110); (2/3 of animals were cured). In kind it is functional, organism-based.
Test [10] deals with Mus musculus. The experiment in a line: Ratio of number of cured to that of total after intraperitoneal administration (2.5 mg/kg) once a day for 3 days in mouse infected with Trypanosoma brucei (EATRO Lab 110); (1/3 of animals were cured). In kind it is functional, organism-based.
Test [11] has as its system Trypanosoma brucei. The experiment in a line: Mean survival dose (2.5 mg/kg) after intraperitoneal administration once a day for 3 days in mouse infected with Trypanosoma brucei (EATRO Lab 110). In kind it is functional. A digest of the protocol:
as §2

Test [12] has as its system Mus musculus. The experiment in a line: Ratio of number of cured to that of total after intraperitoneal administration (25 mg/kg) once a day for 3 days in mouse infected with Trypanosoma brucei (EATRO Lab 110); (3/3 of animals were cured). In kind it is functional, organism-based.
In test [13] the test system is Trypanosoma brucei. In words: Mean survival dose (25.0 mg/kg) after intraperitoneal administration once a day for 3 days in mouse infected with Trypanosoma brucei (EATRO Lab 110); Compound was toxic. In kind it is functional. In a few lines:
as §2

Test [14] deals with Mus musculus. In words: Ratio of number of cured to that of total after intraperitoneal administration (1.0 mg/kg) once a day for 3 days in mouse infected with Trypanosoma brucei (EATRO Lab 110); (0/3 of animals were cured). In kind it is functional, organism-based.
In test [15] the test system is Mus musculus. The experiment in a line: Ratio of number of cured to that of total after intraperitoneal administration (25 mg/kg) once a day for 3 days in mouse infected with Trypanosoma brucei (EATRO Lab 110); (0/3 of animals were cured). In kind it is functional, organism-based.
The subject of test [16] is Mus musculus. The experiment in a line: Ratio of number of cured to that of total after intraperitoneal administration (5.0 mg/kg) once a day for 3 days in mouse infected with Trypanosoma brucei (EATRO Lab 110); (3/3 of animals were cured). In kind it is functional, organism-based.
For test [17], the system named is Mus musculus. The experiment in a line: Ratio of number of cured to that of total after intraperitoneal administration (2.5 mg/kg) once a day for 3 days in mouse infected with Trypanosoma brucei (EATRO Lab 110); (3/3 of animals were cured). In kind it is functional, organism-based.
Test [18] deals with Mus musculus. In words: Ratio of number of cured to that of total after intraperitoneal administration (2.5 mg/kg) once a day for 3 days in mouse infected with Trypanosoma brucei (EATRO Lab 110); (0/3 of animals were cured). In kind it is functional, organism-based.
Test [19] deals with Mus musculus. The experiment in a line: Ratio of number of cured to that of total after intraperitoneal administration (5.0 mg/kg) once a day for 3 days in mouse infected with Trypanosoma brucei (EATRO Lab 110); (0/3 of animals were cured). In kind it is functional, organism-based.
Test [20] concerns Trypanosoma brucei. In words: Mean survival dose (10.0 mg/kg) after intraperitoneal administration once a day for 3 days in mouse infected with Trypanosoma brucei (EATRO Lab 110). In kind it is functional. In a few lines: as §2
Test [21] has as its system Mus musculus. In words: Ratio of number of cured to that of total after intraperitoneal administration (25 mg/kg) once a day for 3 days in mouse infected with Trypanosoma brucei (EATRO Lab 110);(3/3 of animals were cured). In kind it is functional, organism-based.
Test [22] deals with Mus musculus. In words: Ratio of number of cured to that of total after intraperitoneal administration (10.0 mg/kg) once a day for 3 days in mouse infected with Trypanosoma brucei (EATRO Lab 110); (1/3 of animals were cured). In kind it is functional, organism-based.

Calls of active or inactive are those of the source. The rule behind the calls is not given here.

`C(=C1CCN(Cc2ccc(C3=NCCN3)cc2)CC1)c1ccc(C2=NCCN2)cc1`: the IC50 with Trypanosoma brucei [1] was 90 nM; in the test with Trypanosoma brucei [2], 540 nM; in test [3] it was 265 nM; with Trypanosoma brucei [4], 465 nM. The DNA binding with Nucleic Acid amounted to 19.4 °C; in the test on Calf thymus DNA, 17 °C.

As to `C(=C1\CCCN(c2ccc(C3=NCCN3)cc2)C1)/c1ccc(C2=NCCN2)cc1`, the IC50 in the test on Trypanosoma brucei [1] amounted to 84 nM; with Trypanosoma brucei [2], 71 nM; in test [3] it was 88 nM; with Trypanosoma brucei [4], 84 nM. The figures for the DNA binding with Nucleic Acid and in the test on Calf thymus DNA were 15.5 °C and 12 °C, respectively.

Consider `c1cc(C2=NCCN2)ccc1CC1CCCN(c2ccc(C3=NCCN3)cc2)C1` (stereo not given), for which the IC50 with Trypanosoma brucei [1] stood at 79 nM; with Trypanosoma brucei [2], 86 nM; in test [3], 15 nM; in the test with Trypanosoma brucei [4], 85 nM. In addition, the DNA binding was found to be 14.1 °C in the test on Nucleic Acid and 9.9 °C with Calf thymus DNA.

For the molecule `N=C(NCCO)c1ccc(N2CCCN(c3ccc(/C(N)=N/CCO)cc3)CC2)cc1`, the concentration for half-maximal inhibition (IC50) in the test on Trypanosoma brucei [1], in the test on Trypanosoma brucei [2] and with Trypanosoma brucei [4] was over 1000 nM throughout. Besides, the DNA binding in the test on Nucleic Acid was 14.7 °C; in the test on Calf thymus DNA, 11.1 °C.

On to `N=C(NC1CC1)c1ccc(N2CCCN(c3ccc(C(=N)NC4CC4)cc3)CC2)cc1`, for which the IC50 was 850 nM with Trypanosoma brucei [1], 870 nM with Trypanosoma brucei [2] and 810 nM in the test with Trypanosoma brucei [4]. Also, the DNA binding in the test with Nucleic Acid was 23.6 °C; with Calf thymus DNA, 15.3 °C.

Turning to `CC(C)(C)/N=C(\N)c1ccc(N2CCCN(c3ccc(/C(N)=N/C(C)(C)C)cc3)CC2)cc1`, the IC50 in the test on Trypanosoma brucei [1], with Trypanosoma brucei [2] and in the test on Trypanosoma brucei [4] was over 1000 nM in each case. Also, the DNA binding was 7.4 °C in the test on Nucleic Acid and 4.1 °C in the test on Calf thymus DNA.

For `N=C(N)c1ccc(N2CCCN(c3ccc(C(=N)N)cc3)CC2)cc1`, the IC50 is 3.3 nM in the test on Trypanosoma brucei [1], 2.15 nM with Trypanosoma brucei [2], 7.1 nM in [3] and 2.71 nM in the test with Trypanosoma brucei [4]. The results for the DNA binding in the test on Nucleic Acid and in the test with Calf thymus DNA were 23.1 °C and 15 °C, respectively. Further, the Ratio entry with Mus musculus [5] is “inactive”. Moreover, the MSD amounted to 12 days in the test on Trypanosoma brucei [6], 8.3 days with Trypanosoma brucei [8] and 16.5 days with Trypanosoma brucei [11]. Also, the Ratio entry with Mus musculus [7] and with Mus musculus [12] was “Active” each time. For the same molecule, the Ratio entry in the test on Mus musculus [9] and with Mus musculus [10] was “Partially active” in each case.

Consider `N=C(N)c1ccc(NC(=O)c2cccc(C(=O)Nc3ccc(C(=N)N)cc3)n2)cc1`, for which the IC50 (with Trypanosoma brucei [1]; with Trypanosoma brucei [2]; in test [3]; in the test with Trypanosoma brucei [4]) was over 1000 nM in each case. Also, the DNA binding in the test with Nucleic Acid is 15.9 °C; with Calf thymus DNA, 7.1 °C.

Regarding `N=C(N)c1ccc(OCCCCCOc2ccc(C(=N)N)cc2)cc1` [PENTAMIDINE], the IC50 with Trypanosoma brucei [1] was found to be 5 nM; with Trypanosoma brucei [2], 0.8 nM; in test [3], 3.2 nM; in the test with Trypanosoma brucei [4], 3.1 nM. The DNA binding was 20.6 °C with Nucleic Acid and 11.1 °C with Calf thymus DNA.

Take `N=C(N)c1ccc(OC[C@@H]2C[C@H]2COc2ccc(C(=N)N)cc2)cc1`: the IC50 was determined as 0.17 nM with Trypanosoma brucei [1], 9.4 nM in the test on Trypanosoma brucei [2], 15.5 nM in [3] and 45 nM in the test with Trypanosoma brucei [4]. Further, the DNA binding is 20.3 °C in the test on Nucleic Acid and 11.1 °C in the test with Calf thymus DNA.

Consider `O=C(Nc1ccc(C2=NCCN2)cc1)C1C[C@H]1C(=O)Nc1ccc(C2=NCCN2)cc1` (stereo not given in full), for which the IC50 in the test with Trypanosoma brucei [1] was 810 nM; with Trypanosoma brucei [2], over 1000 nM; in [3] it was over 1000 nM; in the test on Trypanosoma brucei [4], 440 nM. Also, the results for the DNA binding with Nucleic Acid and in the test on Calf thymus DNA were 9.6 °C and 6 °C, respectively.

Regarding `c1cc(N2CCN(c3ccc(C4=NCCN4)cc3)CC2)ccc1C1=NCCN1`, the IC50 was 100 nM in the test with Trypanosoma brucei [1], 18.5 nM in the test with Trypanosoma brucei [2], 13 nM in test [3] and 13.5 nM with Trypanosoma brucei [4]. The MSD in the test on Trypanosoma brucei [13] came out at 19.7 days; in the test on Trypanosoma brucei [8], 10.3 days. In addition, the values for the DNA binding in the test with Nucleic Acid and with Calf thymus DNA were 19.4 °C and 15 °C, respectively. Moreover, the Ratio entry with Mus musculus [7], in the test on Mus musculus [16] and with Mus musculus [17] was “Active” in each case. The Ratio entry in the test with Mus musculus [14] and with Mus musculus [15] was “inactive” throughout.

For `CCCCNC(=N)c1ccc(N2CCCN(c3ccc(C(=N)NCCCC)cc3)CC2)cc1`, the IC50 in the test with Trypanosoma brucei [1] was 78 nM; with Trypanosoma brucei [2] it was 180 nM; with Trypanosoma brucei [4] it was 79 nM. Besides, the DNA binding in the test on Nucleic Acid is 13.3 °C; with Calf thymus DNA, 11.8 °C.

On to `CC(C)/N=C(\N)c1ccc(N2CCCN(c3ccc(/C(N)=N/C(C)C)cc3)CC2)cc1`, for which the IC50 in the test with Trypanosoma brucei [1] was 125 nM; with Trypanosoma brucei [2] it was over 1000 nM; with Trypanosoma brucei [4] it was 900 nM. The results for the DNA binding in the test on Nucleic Acid and in the test with Calf thymus DNA were 20 °C and 13.8 °C, respectively.

For the molecule `c1cc(N2CCCN(c3ccc(C4=NCCN4)cc3)CC2)ccc1C1=NCCN1`, the IC50 was 23 nM in the test with Trypanosoma brucei [1], 27.5 nM with Trypanosoma brucei [2], 155 nM in test [3] and 52 nM in the test on Trypanosoma brucei [4]. The DNA binding in the test with Nucleic Acid was 24 °C; in the test with Calf thymus DNA, 15 °C. Also, the MSD came to 7.7 days in the test with Trypanosoma brucei [6], 4.7 days in the test with Trypanosoma brucei [8], 14 days in the test with Trypanosoma brucei [20] and 4.3 days with Trypanosoma brucei [11]. In addition, the Ratio entry in the test with Mus musculus [18], in the test with Mus musculus [19] and with Mus musculus [14] was “inactive” throughout. Further, in the test with Mus musculus [21], the Ratio result is “Active”. For the same molecule, the Ratio entry in the test on Mus musculus [22] was “Partially active”.

With `c1cc(C2=NCCN2)ccc1CC1CCN(c2ccc(C3=NCCN3)cc2)CC1`, the IC50 came to 88 nM with Trypanosoma brucei [1], 169 nM in the test on Trypanosoma brucei [2], 155 nM in [3] and 185 nM in the test on Trypanosoma brucei [4]. The DNA binding stood at 33.9 °C in the test on Nucleic Acid and 21 °C in the test with Calf thymus DNA.
